For test [1], the system named is Rattus norvegicus. Briefly: Antihyperglycemic activity in Swiss albino rat model of streptozotocin-induced hyperglycemia assessed as reduction in blood glucose level at 0.36 mg/kg, po measured after 3 hrs by glucometer relative to control. Format: functional. Details: scale not given: the % may be the effect or the level left. The method, boiled down:
(§1)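 Adult male Swiss albino rats (200-300 g) acclimatized 24 h, then given streptozotocin 60.00 mg/kg i.p. in 0.90% sodium citrate buffer pH 4.50. Those with glucose >250.00 mg/dl at 72 h were used, six per group. Single oral dose; diabetic controls received 1% gum acacia vehicle. Tail blood glucose read by glucometer at 0 and 3 h; % reduction calculated.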

Test [2] is described as follows: Agonist activity at SUR in Wistar rat islets of pancreas assessed as induction of glucose-stimulated insulin secretion preincubated for 1 hr followed by glucose addition measured after 30 mins by sandwich ELISA. Put shortly: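 Islets from fed male-unspecified Wistar rats (200-250 g), pilocarpine-pretreated i.p., isolated by collagenase, then cultured overnight at 16 mmol/l glucose in CMRL-1066 with L-glutamine, gentamycin and 10% FCS at 37°C. Exposed 1 h to compound in DMSO (5, 10, 15, 20 uM), washed in Ringer HEPES, then 30 min at 37°C with 16.7 mmol/l glucose. Insulin measured by rat insulin sandwich ELISA (A450); EC50 reported.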
(In general: ELISA stands for enzyme-linked immunosorbent assay.)

Test [3] deals with Rattus norvegicus. Description: Antihyperglycemic activity in Swiss albino rat model of streptozotocin-induced hyperglycemia assessed as reduction in blood glucose level at 20 mg/kg, po measured after 3 hrs by glucometer relative to control. Format: functional. On the set-up: scale not given: the % may be the effect or the level left. Put shortly:
as §1

Test [4] has as its target T1, Peroxisome proliferator-activated receptor gamma (Homo sapiens, UniProt P37231).
T1 sequence (P37231 whole entry): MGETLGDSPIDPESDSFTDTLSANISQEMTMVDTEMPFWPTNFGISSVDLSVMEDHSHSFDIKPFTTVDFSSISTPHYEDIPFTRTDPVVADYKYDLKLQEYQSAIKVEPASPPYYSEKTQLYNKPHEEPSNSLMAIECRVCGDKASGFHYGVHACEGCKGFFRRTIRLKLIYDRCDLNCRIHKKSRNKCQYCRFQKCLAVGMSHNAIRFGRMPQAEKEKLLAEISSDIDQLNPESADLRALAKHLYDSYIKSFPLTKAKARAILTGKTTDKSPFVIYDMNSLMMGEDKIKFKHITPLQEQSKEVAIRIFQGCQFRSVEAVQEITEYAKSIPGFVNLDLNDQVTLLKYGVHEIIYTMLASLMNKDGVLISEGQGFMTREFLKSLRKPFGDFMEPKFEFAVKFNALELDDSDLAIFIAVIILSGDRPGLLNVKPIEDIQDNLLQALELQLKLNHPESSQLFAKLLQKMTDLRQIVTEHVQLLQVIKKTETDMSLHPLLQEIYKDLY
Description: Displacement of fluormone-PPARgamma Green from recombinant human N-terminal GST-tagged PPARgamma-LBD by fluorescence polarization assay.

One may read the EC50 as the concentration that produces a half-maximal response. One may read the IC50 as the concentration needed to halve the response being measured.

On to `CCC1=C(C)CN(C(=O)NCCc2ccc(S(=O)(=O)NC(=O)NC3CCC(C)CC3)cc2)C1=O` (stereo unspecified), for which the Activity in the test with Rattus norvegicus [1] was 26.53%. Besides, the EC50 in test [2] lay in the range of 0.73 to 4 µM.

As for `Cc1nc2ccccc2n(CC(=O)Nc2ccc(S(=O)(=O)NC(=O)Nc3ccccc3)cc2)c1=O`, the Activity in the test with Rattus norvegicus [3] turned out to be 25.15%.

For `O=C(CN1CC(=O)Nc2ccccc21)Nc1ccc(S(=O)(=O)NC(=S)NC2CCCCC2)cc1`, the Activity in the test on Rattus norvegicus [3] is recorded as 13.08%.

As to `Cc1nc2ccccc2n(CC(=O)Nc2ccc(S(=O)(=O)NC(=O)NC3CCCCC3)cc2)c1=O`, the IC50 in test [4] turned out to be 482 nM. In addition, the Activity with Rattus norvegicus [3] was determined as 50.58%. Besides, the concentration giving a half-maximal response (EC50) in test [2] was found to be 0.92 µM.

`O=C(CN1CC(=O)Nc2ccccc21)Nc1ccc(S(=O)(=O)NC(=S)Nc2ccccc2)cc1`: the Activity in the test on Rattus norvegicus [3] is reported as 2.88%.

For the molecule `O=C1CN(C(=O)CNc2ccc(S(=O)(=O)NC(=O)Nc3ccccc3)cc2)c2ccccc2N1`, in the test with Rattus norvegicus [3], the Activity amounted to 22.01%.

Regarding `Cc1nc2ccccc2n(CC(=O)Nc2ccc(S(=O)(=O)NC(=S)NC3CCCCC3)cc2)c1=O`, the IC50 in test [4] is 350 nM. The Activity in the test with Rattus norvegicus [3] was determined as 33.23%. Further, in test [2], the EC50 was 2.69 µM.

On to `CCCCNC(=O)NS(=O)(=O)c1ccc(NCC(=O)N2CC(=O)Nc3ccccc32)cc1`, for which the IC50 in test [4] is 1320 nM. For the same molecule, in the test on Rattus norvegicus [3], the Activity was found to be 40.55%. Further, the EC50 in test [2] turned out to be 1.95 µM.

In the case of `CCCCNC(=S)NS(=O)(=O)c1ccc(NC(=O)Cn2c(=O)c(C)nc3ccccc32)cc1`, the IC50 in test [4] amounted to 369 nM. Further, the Activity in the test with Rattus norvegicus [3] came out at 43.84%. Besides, the EC50 in test [2] was found to be 2.82 µM.

With `O=C(CN1CC(=O)Nc2ccccc21)Nc1ccc(S(=O)(=O)NC(=O)NC2CCCCC2)cc1`, the IC50 in test [4] was determined as 1150 nM. Besides, the Activity in the test on Rattus norvegicus [3] worked out at 39.81%. For the same molecule, the 50% effective concentration (EC50) in test [2] was 1.54 µM.

`O=C(CN1CC(=O)Nc2ccccc21)Nc1ccc(S(=O)(=O)NC(=O)Nc2ccccc2)cc1`: in the test with Rattus norvegicus [3], the Activity worked out at 21.89%.

Take `CCCCNC(=O)NS(=O)(=O)c1ccc(NC(=O)Cn2c(=O)c(C)nc3ccccc32)cc1`: the IC50 in test [4] was determined as 491 nM. For the same molecule, the Activity in the test on Rattus norvegicus [3] was found to be 40.55%. Also, the EC50 in test [2] stood at 0.98 µM.

In the case of `CCCCNC(=S)NS(=O)(=O)c1ccc(NC(=O)CN2CC(=O)Nc3ccccc32)cc1`, in the test on Rattus norvegicus [3], the Activity is recorded as 30.75%.

Regarding `O=C1CN(C(=O)CNc2ccc(S(=O)(=O)NC(=O)NC3CCCCC3)cc2)c2ccccc2N1`, in test [4], the IC50 was determined as 1140 nM. Also, the Activity in the test with Rattus norvegicus [3] is on record as 49.62%. In test [2], the EC50 was 1.89 µM.

Take `Cc1nc2ccccc2n(CC(=O)Nc2ccc(S(=O)(=O)NC(=S)Nc3ccccc3)cc2)c1=O`: the Activity with Rattus norvegicus [3] turned out to be 20.54%.

On to `CCCCNC(=O)NS(=O)(=O)c1ccc(NC(=O)CN2CC(=O)Nc3ccccc32)cc1`, for which, in test [4], the IC50 stood at 1290 nM. The Activity in the test with Rattus norvegicus [3] came to 45.1%. For the same molecule, in test [2], the concentration giving a half-maximal response (EC50) amounted to 1.69 µM.

Regarding `Cc1ccc(NC(=S)NS(=O)(=O)c2ccc(CCNS(=O)(=O)c3ccccc3)cc2)cc1`, the EC50 in test [2] is 100 µM.

Take `COc1ccc(NC(=S)NS(=O)(=O)c2ccc(CCNS(=O)(=O)c3ccccc3)cc2)cc1`: the EC50 in test [2] amounted to 1000 µM.

As for `O=S(=O)(NCCc1ccc(S(=O)(=O)NC(=S)Nc2ccc(Cl)cc2)cc1)c1ccc(Cl)cc1`, the EC50 in test [2] came out at 33.3 µM.

With `COc1ccc(NC(=S)NS(=O)(=O)c2ccc(CCNS(=O)(=O)c3ccc(Cl)cc3)cc2)cc1`, the concentration for a half-maximal effect (EC50) in test [2] amounted to 33.3 µM.

In the case of `O=C(NC1CCCCC1)NS(=O)(=O)c1ccc(CCNS(=O)(=O)c2ccccc2)cc1`, the EC50 in test [2] turned out to be 12.5 µM.

As to `CC1CCC(NC(=O)NS(=O)(=O)c2ccc(CCNS(=O)(=O)c3ccc(Cl)cc3)cc2)CC1` (stereo unspecified), in test [2], the EC50 is 2.04 µM.

For `CC1CCC(NC(=O)NS(=O)(=O)c2ccc(CCNS(=O)(=O)c3ccc(Br)cc3)cc2)CC1` (stereo unspecified), the EC50 in test [2] is 1.6 µM.

Turning to `CC1CCC(NC(=O)NS(=O)(=O)c2ccc(CCNS(=O)(=O)c3ccccc3)cc2)CC1` (stereo unspecified), the EC50 in test [2] turned out to be 3.4 µM.

Turning to `O=C(NC1CCCCC1)NS(=O)(=O)c1ccc(CCNS(=O)(=O)c2ccc(Cl)cc2)cc1`, in test [2], the EC50 came out at 3.1 µM.

For the molecule `O=C(NC1CCCCC1)NS(=O)(=O)c1ccc(CCNS(=O)(=O)c2ccc(Br)cc2)cc1`, the EC50 in test [2] was determined as 2.4 µM.

With `CC(=O)Nc1ccc(S(=O)(=O)NCCc2ccc(S(=O)(=O)NC(=O)NC3CCC(C)CC3)cc2)cc1C` (stereo unspecified), in test [2], the EC50 amounted to 7.14 µM.

In the case of `CC(=O)Nc1ccc(S(=O)(=O)NCCc2ccc(S(=O)(=O)NC(=O)NC3CCC(C)CC3)cc2)cc1` (stereo unspecified), the EC50 in test [2] stood at 20 µM.

`O=S(=O)(NCCc1ccc(S(=O)(=O)NC(=S)Nc2ccc(Cl)cc2)cc1)c1ccccc1`: in test [2], the EC50 came to 33.3 µM.
